From publication PMC9290826 (Chemmedchem, 2021)
≈ marks a conversion by molar mass, not a printed value. Where “and” joins values, the source holds several entries; their conditions need not be identical. Identical values can stand only once.

How the values were obtained:
Test in all cases: Antibacterial screening, broth dilution MIC
Type in all cases: cell-based
[1] = system: Staphylococcus aureus MRSA (DSM 11822, ICB 25701); conditions: for Mean MIC ± standard error: MRSA, TSY medium, 20 h at 37 °C, absorbance 600 nm, n=3‐13
Method in brief: (§1)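 Test compound serially diluted from 64 μg/ml, inoculum 2–8×10^5 CFU/ml, duplicate wells. Incubated 20 h at 37 °C, then absorbance read at 600 nm. MIC derived by curve fitting over three independent experiments. Positive controls: linezolid for S. aureus, ciprofloxacin for the others.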

[2] = system: Enterococcus faecium (DSM 20477, ATCC 19434); conditions: E. faecium, TSY medium, 20 h at 37 °C, absorbance 600 nm, n=3‐13
Method in brief: as §1

[3] = system: Escherichia coli (DSM1116, ATCC 9637); conditions: E. coli, TSY medium, 20 h at 37 °C, absorbance 600 nm, n=3‐13
Method in brief: as §1

[4] = system: Pseudomonas aeruginosa PA7 (DSM 24068); conditions: for Mean MIC ± standard error: P. aeruginosa PA7, MHB medium, 20 h at 37 °C, absorbance 600 nm, n=3‐13
Method in brief: as §1, with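 “Broth microdilution in MHB (21 g/L Müller Hinton, pH 7.4). Test” for “Test”, “amikacin” for “linezolid”, “P. aeruginosa,” for “S. aureus,”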

[5] = system: Acinetobacter baumannii (DSM 30007, ATCC 19606); conditions: A. baumannii, MHB medium, 20 h at 37 °C, absorbance 600 nm, n=3‐13
Method in brief: as §1, with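 “Broth microdilution in MHB (21 g/L Müller Hinton, pH 7.4). Test” for “Test”, “amikacin” for “linezolid”, “P. aeruginosa,” for “S. aureus,”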

[6] = system: Klebsiella pneumoniae (DSM 11678, ATCC33495); conditions: K. pneumoniae, MHB medium, 20 h at 37 °C, absorbance 600 nm, n=3‐13
Method in brief: as §1, with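 “Broth microdilution in MHB (21 g/L Müller Hinton, pH 7.4). Test” for “Test”, “amikacin” for “linezolid”, “P. aeruginosa,” for “S. aureus,”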

Mean MIC ± standard error [1]	Mean MIC ± standard error [2]	Mean MIC ± standard error [3]	Mean MIC ± standard error [4]	Mean MIC ± standard error [5]	Mean MIC ± standard error [6]	MIC ([4]; Pseudomonas aeruginosa, DSM24068, 20 h, read-out: Mean MIC ± standard error)	MIC ([1]; Staphylococcus aureus, DSM11822|MRSA, 20 h, read-out: Mean MIC ± standard error)	Compound
0.8 ± 0.4 µM	1.2 ± 0.0 µM	39.3 ± 0.0 µM	118.0 ± 43.1 µM	8.4 ± 2.4 µM	65.6 µM and 65.6 ± 32.1 µM			CCn1[c](=[Au-2][Cl])n(CC)c2ccccc21 [2 b]
							2.8 ± 1 µM (≈ 0.945 µg/mL)	CC(=O)NC[C@H]1CN(c2ccc(N3CCOCC3)c(F)c2)C(=O)O1 [linezolid, reference compound]

Further lines, the compound ahead of its results:

Compound	Mean MIC ± standard error [1]	Mean MIC ± standard error [2]	Mean MIC ± standard error [3]	Mean MIC ± standard error [4]	Mean MIC ± standard error [5]	Mean MIC ± standard error [6]	MIC ([4]; Pseudomonas aeruginosa, DSM24068, 20 h, read-out: Mean MIC ± standard error)	MIC ([1]; Staphylococcus aureus, DSM11822|MRSA, 20 h, read-out: Mean MIC ± standard error)
CCn1[c](=[Au-2]([Cl])([Cl])[Cl])n(CC)c2ccccc21 [2 c]	1.1 ± 0.0 µM	4.2 ± 0.0 µM	39.1 ± 25.6 µM	>30 µM	3.5 ± 1.2 µM	16.8 µM and 16.8 ± 0.0 µM		
NCC[C@H](O)C(=O)N[C@@H]1C[C@H](N)[C@@H](O[C@H]2O[C@H](CN)[C@@H](O)[C@H](O)[C@H]2O)[C@H](O)[C@H]1O[C@H]1O[C@H](CO)[C@@H](O)[C@H](N)[C@H]1O [amikacin, reference compound]							6.9 ± 7.3 µM (≈ 4.04 µg/mL)	
CC(=O)OC[C@H]1O[C@@H]([S-])[C@H](OC(C)=O)[C@@H](OC(C)=O)[C@@H]1OC(C)=O.CCP(CC)CC.[Au+] [auranofin, reference compound]	<0.2 µM	0.6 ± 0.2 µM	>30 µM	>30 µM	7.8 ± 7.1 µM	>30 µM		
